Laboratory results as given in ChEMBL document CHEMBL1158698, “Chinikomycins A and B: isolation, structure elucidation, and biological activity of novel antibiotics from a marine Streptomyces sp. isolate M045” (J Nat Prod, 2005).
In brackets after ≈: the same amount, converted by molar mass. Activity calls are given as the source filed them. No cut-off for these calls is given here.

Tests used:
[1] = Antitumor activity against human LXFA 629L cells; format: functional, cell-based
[2] = Antitumor activity against human LXFL 529L cells; format: functional, cell-based
[3] = Antitumor activity against human MAXF 401NL cells; format: functional, cell-based
[4] = Antitumor activity against human MEXF 462NL cells; format: functional, cell-based
[5] = Antitumor activity against human RXF 944L cells; format: functional, cell-based
[6] = Antitumor activity against human UXF 1138L cells; format: functional, cell-based
Bacillus subtilis [7] = experiment: Antimicrobial activity against Bacillus subtilis at 40 ug/plate; format: functional, organism-based
Outline: (§1)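 Agar plate diffusion test. The stated amount of compound is applied per test plate seeded with the named bacterium, alga or fungus. The read-out is the diameter of the growth-inhibition zone, in mm.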

[8] = tested on: Streptomyces viridochromogenes; experiment: Antimicrobial activity against Streptomyces viridochromogenes Tu 57 at 40 ug/plate; format: functional, organism-based; outline: as §1
Staphylococcus aureus [9] = experiment: Antimicrobial activity against Staphylococcus aureus at 40 ug/plate; format: functional, organism-based; outline: as §1
Escherichia coli [10] = experiment: Antimicrobial activity against Escherichia coli at 40 ug/plate; format: functional, organism-based; outline: as §1
Chlorella vulgaris [11] = experiment: Antimicrobial activity against Chlorella vulgaris at 40 ug/plate; format: functional, organism-based; outline: as §1
Chlorella sorokiniana [12] = experiment: Antimicrobial activity against Chlorella sorokiniana at 40 ug/plate; format: functional, organism-based; outline: as §1
Desmodesmus subspicatus [13] = experiment: Antimicrobial activity against Scenedesmus subspicatus at 40 ug/plate; format: functional, organism-based; outline: as §1
Rhizomucor miehei [14] = experiment: Antimicrobial activity against Mucor miehei at 40 ug/plate; format: functional, organism-based; outline: as §1
Candida albicans [15] = experiment: Antimicrobial activity against Candida albicans at 40 ug/plate; format: functional, organism-based; outline: as §1
[16] = tested on: Encephalomyocarditis virus; experiment: Antiviral activity against EMC virus infected in human A549 cells assessed as protection against virus-induced cytopathic effect at 100 ug/ml; format: functional, organism-based
Bacillus subtilis [17] = experiment: Antimicrobial activity against Bacillus subtilis at 10 ug/plate; format: functional; outline: as §1
[18] = tested on: Streptomyces viridochromogenes; experiment: Antimicrobial activity against Streptomyces viridochromogenes Tu 57 at 10 ug/plate; format: functional; outline: as §1
Staphylococcus aureus [19] = experiment: Antimicrobial activity against Staphylococcus aureus at 10 ug/plate; format: functional; outline: as §1
Escherichia coli [20] = experiment: Antimicrobial activity against Escherichia coli at 10 ug/plate; format: functional; outline: as §1
Chlorella vulgaris [21] = experiment: Antimicrobial activity against Chlorella vulgaris at 10 ug/plate; format: functional; outline: as §1
Chlorella sorokiniana [22] = experiment: Antimicrobial activity against Chlorella sorokiniana at 10 ug/plate; format: functional; outline: as §1
Desmodesmus subspicatus [23] = experiment: Antimicrobial activity against Scenedesmus subspicatus at 10 ug/plate; format: functional; outline: as §1
Rhizomucor miehei [24] = experiment: Antimicrobial activity against Mucor miehei at 10 ug/plate; format: functional; outline: as §1
Candida albicans [25] = experiment: Antimicrobial activity against Candida albicans at 10 ug/plate; format: functional; outline: as §1

IC50 [1] [µg/mL] | IC50 [2] [µg/mL] | IC50 [3] [µg/mL] | IC50 [4] [µg/mL] | IC50 [5] [µg/mL] | IC50 [6] [µg/mL] | Compound | Activity (Bacillus subtilis [7]) | Activity [8] | Activity (Staphylococcus aureus [9]) | Activity (Escherichia coli [10]) | Activity (Chlorella vulgaris [11]) | Activity (Chlorella sorokiniana [12]) | Activity (Desmodesmus subspicatus [13]) | Activity (Rhizomucor miehei [14]) | Activity (Candida albicans [15]) | Activity [16] | other results
> 6 | > 6 | 2.41 (≈ 4.23 µM) | 4.15 (≈ 7.29 µM) | 4.02 (≈ 7.06 µM) | > 6 | CCCC[C@@H](C)/C=C(C)/C=C(\C)C(=O)Nc1cc(O)c(/C=C/C=C/C=C/C(=O)NC2=C(O)CCC2=O)c(Cl)c1O [CHINIKOMYCIN A] | inactive | inactive | inactive | inactive | inactive | inactive | inactive | inactive | inactive | inactive | –
> 6 | > 6 | 3.04 (≈ 5.36 µM) | > 6 | > 6 | > 6 | CCCC[C@@H](C)/C=C(C)/C=C(\C)C(=O)NC1=CC(=O)C(/C=C/C=C/C=C/C(=O)NC2=C(O)CCC2=O)=C(Cl)C1=O [CHINIKOMYCIN B] | inactive | inactive | inactive | inactive | inactive | inactive | inactive | inactive | inactive | inactive | –
– | – | – | – | – | – | CCCC[C@@H](C)/C=C(C)/C=C(\C)C(=O)NC1=C[C@@](O)(/C=C/C=C/C=C/C(=O)NC2=C(O)CCC2=O)[C@@H]2O[C@@H]2C1=O [MANUMYCIN A] | – | – | – | – | – | – | – | – | – | – | inhibition zone (IZ) (Bacillus subtilis [17]): 16 mm; inhibition zone (IZ) [18]: 16 mm; inhibition zone (IZ) (Staphylococcus aureus [19]): 16 mm; inhibition zone (IZ) (Escherichia coli [20]): 16 mm; inhibition zone (IZ) (Chlorella vulgaris [21]): 16 mm; inhibition zone (IZ) (Chlorella sorokiniana [22]): 16 mm; inhibition zone (IZ) (Desmodesmus subspicatus [23]): 16 mm; inhibition zone (IZ) (Rhizomucor miehei [24]): 16 mm; inhibition zone (IZ) (Candida albicans [25]): 16 mm
